Measured values published in ChEMBL document CHEMBL1134488, “Potent reversible inhibitors of the protein tyrosine phosphatase CD45” (J Med Chem, 2001).

Experiments:
[1] = target: T1, Receptor-type tyrosine-protein phosphatase C (Homo sapiens, UniProt P08575); assay: Inhibitory concentration against CD45 protein-tyrosine phosphatase using lck-10 mer as substrate
T1 sequence (P08575 whole entry): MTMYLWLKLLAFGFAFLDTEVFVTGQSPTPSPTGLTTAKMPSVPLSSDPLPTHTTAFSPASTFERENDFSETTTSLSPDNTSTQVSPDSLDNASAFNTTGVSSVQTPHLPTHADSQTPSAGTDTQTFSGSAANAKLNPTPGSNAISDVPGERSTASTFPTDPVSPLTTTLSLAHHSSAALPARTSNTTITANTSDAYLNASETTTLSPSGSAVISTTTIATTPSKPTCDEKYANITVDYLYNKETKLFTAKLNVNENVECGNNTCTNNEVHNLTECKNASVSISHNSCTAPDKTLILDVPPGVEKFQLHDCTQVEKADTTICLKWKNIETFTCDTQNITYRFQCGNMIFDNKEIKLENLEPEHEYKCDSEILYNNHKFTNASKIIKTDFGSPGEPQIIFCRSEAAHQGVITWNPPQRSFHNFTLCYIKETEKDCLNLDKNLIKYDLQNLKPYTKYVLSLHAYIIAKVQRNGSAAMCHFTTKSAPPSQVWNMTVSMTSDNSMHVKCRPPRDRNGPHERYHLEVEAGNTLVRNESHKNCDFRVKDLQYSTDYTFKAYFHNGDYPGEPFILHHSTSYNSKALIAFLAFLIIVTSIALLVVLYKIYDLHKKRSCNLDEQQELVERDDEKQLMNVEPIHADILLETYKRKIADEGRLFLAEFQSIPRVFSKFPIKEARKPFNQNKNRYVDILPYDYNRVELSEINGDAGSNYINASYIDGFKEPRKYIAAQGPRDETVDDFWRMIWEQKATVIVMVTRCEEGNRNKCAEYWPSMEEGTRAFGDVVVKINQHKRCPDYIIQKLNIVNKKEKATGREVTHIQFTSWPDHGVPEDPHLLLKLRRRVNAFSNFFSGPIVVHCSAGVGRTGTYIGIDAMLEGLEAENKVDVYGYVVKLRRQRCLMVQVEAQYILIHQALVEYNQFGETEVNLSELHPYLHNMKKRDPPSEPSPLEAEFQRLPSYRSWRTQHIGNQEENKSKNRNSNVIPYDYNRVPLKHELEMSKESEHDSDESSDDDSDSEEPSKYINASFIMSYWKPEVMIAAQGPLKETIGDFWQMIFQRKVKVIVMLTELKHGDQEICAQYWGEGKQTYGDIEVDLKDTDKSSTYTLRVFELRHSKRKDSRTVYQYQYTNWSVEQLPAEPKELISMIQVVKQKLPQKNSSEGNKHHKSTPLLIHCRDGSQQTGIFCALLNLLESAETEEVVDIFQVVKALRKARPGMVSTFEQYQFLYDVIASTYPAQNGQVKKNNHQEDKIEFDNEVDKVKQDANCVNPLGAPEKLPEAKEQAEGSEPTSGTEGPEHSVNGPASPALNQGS

[2] = target: T2, Tyrosine-protein phosphatase non-receptor type 1 (Homo sapiens, UniProt P18031); assay: Inhibitory concentration against PTP1B using lck as substrate
T2 sequence (P18031 whole entry): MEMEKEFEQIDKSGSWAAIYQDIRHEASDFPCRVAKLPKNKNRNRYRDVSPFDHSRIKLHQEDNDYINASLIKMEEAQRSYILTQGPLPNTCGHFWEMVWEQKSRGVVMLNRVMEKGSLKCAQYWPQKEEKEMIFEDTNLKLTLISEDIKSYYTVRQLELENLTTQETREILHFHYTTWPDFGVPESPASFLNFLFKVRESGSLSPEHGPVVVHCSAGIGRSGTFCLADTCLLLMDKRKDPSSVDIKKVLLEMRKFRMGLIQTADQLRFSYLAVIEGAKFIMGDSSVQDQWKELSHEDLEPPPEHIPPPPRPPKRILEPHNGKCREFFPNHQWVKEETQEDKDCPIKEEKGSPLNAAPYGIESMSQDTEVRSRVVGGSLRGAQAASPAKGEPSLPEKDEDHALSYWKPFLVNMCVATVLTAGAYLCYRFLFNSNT

T-cell [3] = assay: Cytotoxicity measured against human T-cells; assay type: functional
[4] = target: T1, Receptor-type tyrosine-protein phosphatase C; assay: Inhibitory concentration against CD45 protein-tyrosine phosphatase using lck-10mer as substrate
Cathepsin B = Cathepsin B (Homo sapiens, UniProt P07858); assay: Inhibitory concentration against Cathepsin B
Outline: (§1)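 Cysteine protease assays. Peptide substrates were CBZ-L-lysine p-nitrophenyl ester, Z-Phe-Arg-NH-Mec and Z-Val-Val-Arg-NH-Mec. Values are means of experiments run in triplicate, given in µM.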

Procathepsin L = Procathepsin L (Homo sapiens, UniProt P07711); assay: Inhibitory concentration against Cathepsin L; outline: as §1
Chain of Procathepsin L (P07711 whole entry): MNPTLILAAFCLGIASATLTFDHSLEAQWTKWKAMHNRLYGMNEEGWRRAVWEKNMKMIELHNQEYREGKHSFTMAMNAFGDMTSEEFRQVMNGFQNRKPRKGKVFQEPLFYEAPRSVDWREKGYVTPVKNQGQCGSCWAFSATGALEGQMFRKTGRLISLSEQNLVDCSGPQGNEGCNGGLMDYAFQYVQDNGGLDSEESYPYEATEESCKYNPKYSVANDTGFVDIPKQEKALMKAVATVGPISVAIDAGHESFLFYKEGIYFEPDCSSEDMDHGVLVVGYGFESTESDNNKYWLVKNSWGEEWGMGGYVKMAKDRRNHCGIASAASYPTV

[5] = target: T3, Tyrosine-protein phosphatase non-receptor type 13 (Homo sapiens, UniProt Q12923); assay: Inhibitory concentration against FAP-1 using lck-10 mer as substrate
T3 sequence (Q12923 whole entry): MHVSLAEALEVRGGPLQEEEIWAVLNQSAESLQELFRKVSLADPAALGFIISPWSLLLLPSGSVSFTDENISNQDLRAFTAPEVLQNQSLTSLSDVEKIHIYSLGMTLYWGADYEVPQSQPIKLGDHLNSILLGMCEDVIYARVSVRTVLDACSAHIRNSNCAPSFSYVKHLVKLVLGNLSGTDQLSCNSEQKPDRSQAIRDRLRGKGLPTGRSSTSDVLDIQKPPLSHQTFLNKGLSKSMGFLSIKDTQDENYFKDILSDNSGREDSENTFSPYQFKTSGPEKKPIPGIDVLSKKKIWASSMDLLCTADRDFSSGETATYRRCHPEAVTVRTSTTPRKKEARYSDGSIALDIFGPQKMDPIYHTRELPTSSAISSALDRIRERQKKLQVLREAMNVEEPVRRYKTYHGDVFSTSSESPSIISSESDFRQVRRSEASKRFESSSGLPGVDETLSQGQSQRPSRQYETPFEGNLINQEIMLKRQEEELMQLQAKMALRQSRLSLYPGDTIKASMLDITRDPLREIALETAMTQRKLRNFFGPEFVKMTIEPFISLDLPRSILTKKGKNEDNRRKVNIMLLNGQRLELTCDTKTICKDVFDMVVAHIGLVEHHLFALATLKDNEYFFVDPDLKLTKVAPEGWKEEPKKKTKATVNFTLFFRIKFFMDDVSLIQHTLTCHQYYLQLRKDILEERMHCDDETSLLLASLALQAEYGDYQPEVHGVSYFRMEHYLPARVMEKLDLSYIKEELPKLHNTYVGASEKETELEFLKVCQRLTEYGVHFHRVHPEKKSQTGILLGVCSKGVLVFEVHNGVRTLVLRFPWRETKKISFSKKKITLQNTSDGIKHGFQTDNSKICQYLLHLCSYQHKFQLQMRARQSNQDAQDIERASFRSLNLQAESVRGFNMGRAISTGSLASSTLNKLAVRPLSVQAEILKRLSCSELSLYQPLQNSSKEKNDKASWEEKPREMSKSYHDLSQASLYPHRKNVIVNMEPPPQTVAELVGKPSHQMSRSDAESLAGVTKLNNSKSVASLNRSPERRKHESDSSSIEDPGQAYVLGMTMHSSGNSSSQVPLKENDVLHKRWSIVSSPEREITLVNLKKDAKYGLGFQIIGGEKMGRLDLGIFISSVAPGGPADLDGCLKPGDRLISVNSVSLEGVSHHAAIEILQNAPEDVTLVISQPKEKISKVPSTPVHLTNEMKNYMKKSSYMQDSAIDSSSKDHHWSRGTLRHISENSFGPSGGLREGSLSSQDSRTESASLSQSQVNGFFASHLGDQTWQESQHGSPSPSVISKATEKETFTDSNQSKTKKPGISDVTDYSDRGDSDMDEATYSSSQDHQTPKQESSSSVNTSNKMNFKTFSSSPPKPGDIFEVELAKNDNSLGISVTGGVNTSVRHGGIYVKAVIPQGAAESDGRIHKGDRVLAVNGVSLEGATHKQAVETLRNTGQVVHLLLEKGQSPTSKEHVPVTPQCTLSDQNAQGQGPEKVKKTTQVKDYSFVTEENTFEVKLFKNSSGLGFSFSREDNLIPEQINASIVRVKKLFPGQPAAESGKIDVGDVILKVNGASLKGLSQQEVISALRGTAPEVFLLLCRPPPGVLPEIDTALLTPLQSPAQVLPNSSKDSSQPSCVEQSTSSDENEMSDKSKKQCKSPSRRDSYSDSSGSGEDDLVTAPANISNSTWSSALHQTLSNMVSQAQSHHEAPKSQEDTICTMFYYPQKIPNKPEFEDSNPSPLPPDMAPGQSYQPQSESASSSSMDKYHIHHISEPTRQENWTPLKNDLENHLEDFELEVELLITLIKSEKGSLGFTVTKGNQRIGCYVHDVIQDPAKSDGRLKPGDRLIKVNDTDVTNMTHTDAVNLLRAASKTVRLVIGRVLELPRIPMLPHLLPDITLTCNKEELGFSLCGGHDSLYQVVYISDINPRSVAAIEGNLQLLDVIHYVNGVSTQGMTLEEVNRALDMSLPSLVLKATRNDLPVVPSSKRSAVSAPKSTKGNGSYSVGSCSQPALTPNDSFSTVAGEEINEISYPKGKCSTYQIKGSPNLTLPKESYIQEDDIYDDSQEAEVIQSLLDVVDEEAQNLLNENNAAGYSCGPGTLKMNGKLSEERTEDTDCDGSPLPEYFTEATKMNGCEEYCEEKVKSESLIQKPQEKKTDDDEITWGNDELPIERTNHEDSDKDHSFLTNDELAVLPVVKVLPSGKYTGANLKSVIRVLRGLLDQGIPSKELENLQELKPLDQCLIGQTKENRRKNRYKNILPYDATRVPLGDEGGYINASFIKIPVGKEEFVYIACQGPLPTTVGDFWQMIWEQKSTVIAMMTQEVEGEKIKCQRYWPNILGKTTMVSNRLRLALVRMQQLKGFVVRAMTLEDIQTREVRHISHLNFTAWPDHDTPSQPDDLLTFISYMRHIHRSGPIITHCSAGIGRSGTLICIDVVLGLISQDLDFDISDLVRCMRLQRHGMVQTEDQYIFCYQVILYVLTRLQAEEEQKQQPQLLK

[6] = target: T3, Tyrosine-protein phosphatase non-receptor type 13; assay: Inhibitory concentration against FAP-1 pNPP
Cathepsin S = Cathepsin S (Homo sapiens, UniProt P25774); assay: Inhibitory concentration against Cathepsin S; outline: as §1
Chain of Cathepsin S (P25774 whole entry): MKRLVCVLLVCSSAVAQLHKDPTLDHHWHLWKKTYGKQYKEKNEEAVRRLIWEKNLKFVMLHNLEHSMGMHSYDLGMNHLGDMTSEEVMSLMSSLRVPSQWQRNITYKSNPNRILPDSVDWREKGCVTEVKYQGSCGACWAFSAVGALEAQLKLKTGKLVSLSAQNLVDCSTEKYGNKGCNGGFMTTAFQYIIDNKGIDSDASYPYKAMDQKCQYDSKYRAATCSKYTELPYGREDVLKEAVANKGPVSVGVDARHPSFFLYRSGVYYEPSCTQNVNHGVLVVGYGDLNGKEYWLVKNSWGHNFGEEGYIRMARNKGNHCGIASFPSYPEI

T-cell [7] = assay: In vitro inhibition of human T-cell proliferation; assay type: functional, cell-based
[8] = target: T1, Receptor-type tyrosine-protein phosphatase C; assay: In vitro inhibitory activity against the cytosolic portion of CD45 protein-tyrosine phosphatase using pNPP as the substrate
[9] = target: T3, Tyrosine-protein phosphatase non-receptor type 13; assay: Inhibitory concentration against FAP-1 using lck-10mer as substrate
[10] = target: T2, Tyrosine-protein phosphatase non-receptor type 1; assay: Inhibitory concentration against PTP1B lusing lck-10mer as substrate
[11] = target: T3, Tyrosine-protein phosphatase non-receptor type 13; assay: Inhibitory concentration against FAP-1 using pNPP as substrate
[12] = target: T1, Receptor-type tyrosine-protein phosphatase C; assay: Inhibitory concentration against CD45 protein-tyrosine phosphatase pNPP

Row | IC50 [1] [µM] | IC50 [2] [µM] | IC50 [4] [µM] | IC50 (Cathepsin B) [µM] | IC50 (Procathepsin L) [µM] | IC50 [5] [µM] | IC50 [6] [µM] | IC50 (Cathepsin S) [µM] | IC50 [8] [µM] | IC50 [9] [µM] | IC50 [10] [µM] | IC50 [11] [µM] | IC50 [12] [µM] | SMILES | CC50 (T-cell [3]) [µM] | IC50 (T-cell [7]) [µM]
1 | > 30 | 19 | – | – | – | – | – | – | – | – | – | – | – | O=C1C(=O)c2cc(-c3cc4ccccc4o3)ccc2-c2ccccc21 | 3.6 | –
2 | – | – | 1.9 | > 10 | 0.9 | > 30 | 15 | > 10 | – | – | – | – | – | O=C(O)CNC(=O)c1ccc2c(c1)C(=O)C(=O)c1ccccc1-2 | > 30 | 4.4
3 | > 30 | 18 | – | – | – | – | – | – | 0.8 | – | – | – | – | O=C1C(=O)c2cc(-c3ccccc3F)ccc2-c2ccccc21 | 8.4 | –
4 | – | – | – | > 10 | 0.6 | – | – | 6 | – | > 30 | > 30 | 4.7 | – | Nc1ccc2c(c1)C(=O)C(=O)c1ccccc1-2 | 5 | –
5 | – | – | – | > 10 | > 10 | > 30 | 9.9 | > 10 | – | – | – | – | – | COC(=O)CCCCCCC(=O)Nc1ccc2c(c1)C(=O)C(=O)c1ccccc1-2 | 14 | –
6 | 3.1 | > 30 | – | > 10 | 0.6 | > 30 | 14 | 0.4 | – | – | – | – | 1.4 | O=C1C(=O)c2cccnc2-c2ccccc21 | 2.4 | 0.2
7 | 5.2 | > 30 | – | – | – | – | – | – | 0.8 | – | – | – | – | CCCC(=O)Nc1ccc2c(c1)-c1ccccc1C(=O)C2=O | 9.1 | 0.8
8 | 11 | 18 | – | > 10 | 0.4 | 20 | 0.6 | 9 | – | – | – | – | 0.6 | O=C(Nc1ccc2c(c1)C(=O)C(=O)c1ccccc1-2)c1ccccc1F | 20 | 3.1
9 | > 30 | 16 | – | – | – | – | – | – | – | – | – | – | – | COc1ccccc1-c1ccc2c(c1)C(=O)C(=O)c1ccccc1-2 | 9.5 | –
10 | 3.8 | > 30 | – | > 10 | 0.5 | > 30 | 7 | 0.4 | – | – | – | – | – | CC(C)(C)C(=O)Nc1ccc2c(c1)C(=O)C(=O)c1ccccc1-2 | 3.5 | –
11 | 5.8 | > 30 | – | – | – | – | – | – | 1.2 | – | – | – | – | O=C(Nc1ccc2c(c1)-c1ccccc1C(=O)C2=O)c1ccccc1F | 15 | 2.9
12 | – | – | – | > 10 | – | > 30 | 4.4 | – | – | – | – | – | – | COC(=O)CCC(=O)Nc1cccc2c1C(=O)C(=O)c1ccccc1-2 | 9 | 0.5
13 | 2.9 | – | – | > 10 | 5.4 | > 30 | 12 | > 10 | – | – | – | – | – | COC(=O)CCC(=O)Nc1ccc2c(c1)C(=O)C(=O)c1cc(NC(=O)CCC(=O)OC)ccc1-2 | 7 | –

Row | SMILES | IC50 [1] [µM] | IC50 [2] [µM] | IC50 [4] [µM] | IC50 (Cathepsin B) [µM] | IC50 (Procathepsin L) [µM] | IC50 [5] [µM] | IC50 [6] [µM] | IC50 (Cathepsin S) [µM] | IC50 [8] [µM] | IC50 [9] [µM] | IC50 [10] [µM] | IC50 [11] [µM] | IC50 [12] [µM] | CC50 (T-cell [3]) [µM] | IC50 (T-cell [7]) [µM]
14 | O=C1C(=O)c2ccccc2-c2ccccc21 [9,10-PHENANTHRENEQUINONE] | – | > 30 | – | – | – | – | – | – | – | – | – | – | – | 1.3 | 0.3
